The values that follow come from ChEMBL document CHEMBL2311475, “Highly solvatochromic fluorescent naphthalimides: design, synthesis, photophysical properties and fluorescence switch-on sensing of ct-DNA” (Bioorg Med Chem Lett, 2013).

For orientation: Tm means the temperature at the midpoint of the melting transition.

Structures are written as SMILES. Active and inactive are the calls of the source. The calls are words filed in the database; no cut-off is given here.

What all share (type): nucleic-acid assay
What all share (conditions): Bos taurus

Experiment [1] concerns DNA. In words: Binding affinity to calf thymus DNA at 1:0.67 to 1:2 DNA:compound ratio by UV-Vis spectrophotometric analysis. Summed up: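 Absorption spectra of the probe were recorded in aqueous phosphate buffer, pH 7.0, while ct-DNA was added gradually. Shifts in band position and changes in intensity were followed.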
Experiment [2] relates to DNA. In words: Displacement of ethidium bromide from calf thymus DNA at 3.5 to 75 uM by fluorescence spectrophotometric analysis.
In experiment [3] the test system is DNA. Kind of experiment: Binding affinity to calf thymus DNA at 1:1 compound:DNA ratio by fluorescence titration method. The method in brief:
(§1)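 Fluorescence titration: probe held at 30 μM in aqueous phosphate buffer, pH 7.0, at room temperature, with increasing concentrations of ct-DNA added. Emission spectra were recorded at each step.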

Experiment [4] deals with DNA. In words: Binding affinity to calf thymus DNA assessed melting temperature at 1:1.5 compound:DNA ratio by thermal denaturation assay (reference value: 65.83 degC).
For experiment [5], the system named is DNA. In words: Binding affinity to calf thymus DNA at 30 uM by fluorescence titration method. The method in brief:
as §1

In experiment [6] the test system is DNA. In words: Binding affinity to calf thymus DNA assessed melting temperature at 2:1 compound:DNA ratio by thermal denaturation assay (reference value: 65.83 degC).
Experiment [7] relates to DNA. Kind of experiment: Binding affinity to calf thymus DNA assessed melting temperature at 1:0.5 compound:DNA ratio by thermal denaturation assay (reference value: 65.83 degC).
The subject of experiment [8] is DNA. Kind of experiment: Binding affinity to calf thymus DNA assessed melting temperature at 1:1 compound:DNA ratio by thermal denaturation assay (reference value: 65.83 degC).
Experiment [9] concerns DNA. In words: Binding affinity to calf thymus DNA at 30 uM by in presence of increasing concentration of DNA by Benesi-Hildebrand plot analysis.

Turning to `C#CCN1C(=O)c2cccc3c(C#Cc4ccc(N(C)C)cc4)ccc(c23)C1=O`, the result in experiment [1] and in experiment [2] was inactive. For the same molecule, the outcome in [3] was Active.

With `C#CCN1C(=O)c2cccc3c(C#Cc4ccc(C#N)cc4)ccc(c23)C1=O`, the result in experiment [1] and in experiment [2] was inactive. Besides, the Tm is 64.3 °C in experiment [4], 63.2 °C in experiment [6], 65.6 °C in experiment [7] and 64.9 °C in experiment [8]. In [5], the result was Active. For the same molecule, the K in experiment [9] is 3.98 ×10⁴ /M.
